A short description of assay [1]: hit retest on RPL19A-GFP reporter strain – cell-based, S. cerevisiae, flow cytometry, cherry picks, mother/daughter gates, confirmation (AID 2270;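 active = GFP response below 50% of the DMSO control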). As to conditions: 3 h, at 10 µM, stronger effect = lower value, 100 = same GFP as DMSO wells. In general terms: In flow cytometry, cells or beads pass a laser one at a time.
Assay [2] in a line: yeast TOR pathway reporter LAP4-GFP change – cell-based, cherry picks, flow cytometry, mother/daughter gates, confirmation (AID 2271;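 active = GFP response above 150% of the DMSO control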;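 note: ratio of sample to DMSO plate mean so 100% equals DMSO level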). As to conditions: S. cerevisiae LAP4-GFP strain, 3 h, at 10 µM, stronger effect = higher value, 100 means same as DMSO control. In outline: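 Measured by: GFP by flow cytometry. Test system: GFP-fusion yeast strain. Input: yeast cells seeded at OD600 of 0.2. Timing: 30 °C, 3 h compound incubation, rotating. Buffer or medium: synthetic complete medium for yeast. Benchmarks: DMSO-only negative wells, rapamycin 400 ng/mL positive wells. Compound: 10 µM single dose.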

A short description of assay [3]: TOR pathway reporter MEP2-GFP, retest of hits – S. cerevisiae, flow cytometry GFP, cherry picks, confirmation (AID 2272;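 active = GFP response above 150% of the DMSO control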;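 note: ratio of well signal to plate DMSO mean so 100% equals DMSO level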). As to conditions: S. cerevisiae MEP2-GFP strain, 3 h, at 10 µM, stronger effect = higher value.
The nature of assay [4]: yeast AGP1-GFP fluorescence change, single-dose – cell-based, flow cytometry, S. cerevisiae, cherry picks, confirmation (AID 2273).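 Note: median GFP channel fluorescence over the whole cell population gate.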 As to conditions: S. cerevisiae AGP1-GFP strain, 3 h, at 10 µM.
Assay [5] in a line: TOR pathway CIT2 reporter hit retest – S. cerevisiae, GFP fusion, cherry picks, mother/daughter gates, confirmation (AID 2274). As to conditions: S. cerevisiae CIT2-GFP strain, flow cytometry, 3 h, at 10 µM, stronger effect = higher value.
[6] abbreviates: measured here: daughter cell gate.
[7] abbreviates: measured here: mother cell gate.
Setting [8] is: measured here: daughter cell gate response.
The mark [9] stands for this setting: measured here: mother cell gate response.

Activity calls are given as the source filed them.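 Rule for the calls, unless noted: active = GFP response above 150% of the DMSO level; inconclusive = fewer than 70 events counted for a yeast strain; inactive = the rest.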

Take `Cc1ccc2c(c1)c1c(c(=O)n(-c3ccccc3C)c(=O)n1CC(=O)NCC1CCCO1)n2C` (configuration not stated): the GFP response vs DMSO was 98.4% (inactive) in assay [1], 99.9% in assay [1] (setting [6]), 97.2% in assay [1] (setting [7]) and 100% (inactive) in assay [3]. Besides, the GFP response relative to DMSO in assay [2] was 102% (inactive); in assay [2] (setting [8]) it was 101%; in assay [2] (setting [9]), 101%. The GFP response, % of DMSO in assay [4] was 98.3% (inactive); in assay [5], 103% (inactive); in assay [5] (setting [6]), 103%; in assay [5] (setting [7]) it was 102%.
Take `COc1ccc(-c2cc3cc(C(=O)O)ccn3c2C(=O)c2ccccc2)cc1`: the GFP response vs DMSO in assay [1] was 97% (inactive); in assay [1] (setting [6]) it was 95.6%; in assay [1] (setting [7]), 98.4%; in assay [3] it was 105% (inactive). Also, the GFP response relative to DMSO in assay [2] is 107% (inactive); in assay [2] (setting [8]), 106%; in assay [2] (setting [9]), 108%. The GFP response, % of DMSO in assay [4] is 98.3% (inactive); in assay [5], 98.3% (inactive); in assay [5] (setting [6]), 99.1%; in assay [5] (setting [7]), 99.7%.
Take `O=C(COc1ccccc1[N+](=O)[O-])Nc1ccc(NC(=O)c2cc3ccccc3o2)cc1`: the GFP response vs DMSO is 100% (inactive) in assay [1], 98.9% in assay [1] (setting [6]), 99.3% in assay [1] (setting [7]) and 103% (inactive) in assay [3]. The GFP response relative to DMSO was 88.7% (inactive) in assay [2], 92% in assay [2] (setting [8]) and 88.9% in assay [2] (setting [9]). In addition, the GFP response, % of DMSO in assay [4] was 99.8% (inactive); in assay [5] it was 92.2% (inactive); in assay [5] (setting [6]), 92.1%; in assay [5] (setting [7]) it was 91.8%.
For `Cc1nnc(NC(=O)c2nc(S(=O)(=O)Cc3ccccc3C)ncc2Cl)s1`, the GFP response vs DMSO was 97.1% (inactive) in assay [1], 96.4% in assay [1] (setting [6]), 94.4% in assay [1] (setting [7]) and 99.3% (inactive) in assay [3]. The GFP response relative to DMSO in assay [2] is 98.9% (inactive); in assay [2] (setting [8]), 99%; in assay [2] (setting [9]), 97.4%. The GFP response, % of DMSO in assay [4] was 98.2% (inactive); in assay [5], 97.2% (inactive); in assay [5] (setting [6]), 97.6%; in assay [5] (setting [7]), 96%.
With `CCOC(=O)c1ccc(NC(=O)CCc2nc(-c3ccc(Cl)cc3)no2)cc1`, the GFP response vs DMSO in assay [1] is 99.4% (inactive); in assay [1] (setting [6]), 100%; in assay [1] (setting [7]), 101%; in assay [3] it was 98.3% (inactive). For the same molecule, the GFP response relative to DMSO in assay [2] is 99.2% (inactive); in assay [2] (setting [8]), 99.2%; in assay [2] (setting [9]) it was 100%. The GFP response, % of DMSO was 95.4% (inactive) in assay [4], 105% (inactive) in assay [5], 105% in assay [5] (setting [6]) and 104% in assay [5] (setting [7]).
In the case of `O=C1C2C3C=CC(CNS(=O)(=O)c4ccccc4[N+](=O)[O-])(O3)C2C(=O)N1c1ccccc1` (configuration not stated), the GFP response vs DMSO in assay [1] was 97.6% (inactive); in assay [1] (setting [6]) it was 97.3%; in assay [1] (setting [7]) it was 97.3%; in assay [3], 101% (inactive). In addition, the GFP response relative to DMSO in assay [2] was 98.6% (inactive); in assay [2] (setting [8]), 99.7%; in assay [2] (setting [9]), 98.2%. Moreover, the GFP response, % of DMSO in assay [4] is 101% (inactive); in assay [5], 107% (inactive); in assay [5] (setting [6]), 106%; in assay [5] (setting [7]), 107%.
On to `Cn1c(=O)c(C(=O)Nc2ncccc2O)c(O)c2ccccc21`, for which the GFP response vs DMSO was 95.3% (inactive) in assay [1], 93.9% in assay [1] (setting [6]), 91.8% in assay [1] (setting [7]) and 145% (inactive) in assay [3]. For the same molecule, the GFP response relative to DMSO is 100% (inactive) in assay [2], 91.3% in assay [2] (setting [8]) and 90.3% in assay [2] (setting [9]). In addition, the GFP response, % of DMSO in assay [4] was 99.8% (inactive); in assay [5], 90.3% (inactive); in assay [5] (setting [6]), 90.5%; in assay [5] (setting [7]), 88.2%.
Take `O=[N+]([O-])c1ccc(N=Nc2c(Cl)cc(O)cc2Cl)cc1`: the GFP response vs DMSO is 91.9% (inactive) in assay [1], 84.8% in assay [1] (setting [6]), 85.2% in assay [1] (setting [7]) and 112% (inactive) in assay [3]. Besides, the GFP response relative to DMSO is 252% (active) in assay [2], 150% in assay [2] (setting [8]) and 230% in assay [2] (setting [9]). Further, the GFP response, % of DMSO in assay [4] was 91.4% (inactive); in assay [5], 96.4% (inactive); in assay [5] (setting [6]) it was 96.4%; in assay [5] (setting [7]), 82.8%.
As for `O=C(NCc1ccc2c(c1)OCO2)c1nc(S(=O)(=O)Cc2ccccc2)ncc1Cl`, the GFP response vs DMSO is 97.8% (inactive) in assay [1], 96.2% in assay [1] (setting [6]), 97.4% in assay [1] (setting [7]) and 99.5% (inactive) in assay [3]. Further, the GFP response relative to DMSO in assay [2] is 109% (inactive); in assay [2] (setting [8]), 102%; in assay [2] (setting [9]) it was 109%. The GFP response, % of DMSO in assay [4] is 94.5% (inactive); in assay [5], 99.3% (inactive); in assay [5] (setting [6]), 98.3%; in assay [5] (setting [7]), 96.8%.
Consider `COCCCN(C(=O)c1ccco1)c1nc(-c2cc(OC)ccc2OC)cs1`, for which the GFP response vs DMSO in assay [1] was 95.8% (inactive); in assay [1] (setting [6]), 96.4%; in assay [1] (setting [7]) it was 94%; in assay [3] it was 112% (inactive). The results for the GFP response relative to DMSO in assay [2], in assay [2] (setting [8]) and in assay [2] (setting [9]) were 98.9% (inactive), 96% and 100%, respectively. Besides, the GFP response, % of DMSO in assay [4] is 98.4% (inactive); in assay [5], 100% (inactive); in assay [5] (setting [6]), 103%; in assay [5] (setting [7]), 99.3%.
Regarding `CC(=O)Nc1c(-c2ccc(F)cc2)nc2ccccn12`, the GFP response vs DMSO in assay [1] was 97.6% (inactive); in assay [1] (setting [6]), 99%; in assay [1] (setting [7]) it was 95.8%; in assay [3], 116% (inactive). The GFP response relative to DMSO in assay [2] is 106% (inactive); in assay [2] (setting [8]), 110%; in assay [2] (setting [9]) it was 108%. Moreover, the GFP response, % of DMSO in assay [4] is 106% (inactive); in assay [5], 110% (inactive); in assay [5] (setting [6]) it was 114%; in assay [5] (setting [7]) it was 108%.
As for `Cc1cc(C)nc(/N=C(\N)N2CCCCCC2)n1`, the GFP response vs DMSO is 99.3% (inactive) in assay [1], 100% in assay [1] (setting [6]), 100% in assay [1] (setting [7]) and 99.5% (inactive) in assay [3]. Also, the GFP response relative to DMSO in assay [2] is 103% (inactive); in assay [2] (setting [8]), 104%; in assay [2] (setting [9]), 102%. Besides, the GFP response, % of DMSO is 99.5% (inactive) in assay [4], 101% (inactive) in assay [5], 100% in assay [5] (setting [6]) and 100% in assay [5] (setting [7]).
As to `CCN(CC)CCCN(C(=O)c1ccc(Br)cc1)c1nc(-c2ccc(OC)cc2)cs1`, the GFP response vs DMSO was 96.5% (inactive) in assay [1], 97.3% in assay [1] (setting [6]), 96.9% in assay [1] (setting [7]) and 101% (inactive) in assay [3]. The GFP response relative to DMSO in assay [2] is 95.3% (inactive); in assay [2] (setting [8]) it was 99%; in assay [2] (setting [9]) it was 94.4%. Also, the GFP response, % of DMSO is 97.9% (inactive) in assay [4], 95.8% (inactive) in assay [5], 95.8% in assay [5] (setting [6]) and 98.2% in assay [5] (setting [7]).
Consider `COc1ccc(CCN2C(=O)c3cccc4cccc(c34)C2=O)cc1OC`, for which the GFP response vs DMSO in assay [1] is 104% (inactive); in assay [1] (setting [6]), 100%; in assay [1] (setting [7]) it was 104%; in assay [3], 101% (inactive). Also, the GFP response relative to DMSO in assay [2] was 95.7% (inactive); in assay [2] (setting [8]) it was 99.1%; in assay [2] (setting [9]), 97.3%. Further, the GFP response, % of DMSO in assay [4] was 105% (inactive); in assay [5] it was 100% (inactive); in assay [5] (setting [6]), 101%; in assay [5] (setting [7]), 96.8%.
Take `COc1ccccc1C1CC(c2c(-c3ccccc3)c3cc(Cl)ccc3[nH]c2=O)=NN1S(C)(=O)=O` (configuration not stated): the GFP response vs DMSO is 97.6% (inactive) in assay [1], 98.9% in assay [1] (setting [6]), 97.4% in assay [1] (setting [7]) and 119% (inactive) in assay [3]. In addition, the GFP response relative to DMSO in assay [2] was 106% (inactive); in assay [2] (setting [8]), 107%; in assay [2] (setting [9]) it was 105%. Further, the GFP response, % of DMSO was 96.4% (inactive) in assay [4], 113% (inactive) in assay [5], 112% in assay [5] (setting [6]) and 112% in assay [5] (setting [7]).
For the molecule `Cc1ccc(/C=C/C(=O)c2ccc([N+](=O)[O-])o2)cc1`, the GFP response vs DMSO was 101% (inactive) in assay [1], 107% in assay [1] (setting [6]), 91.8% in assay [1] (setting [7]) and 114% (inactive) in assay [3]. Also, the GFP response relative to DMSO in assay [2] was 89.4% (inactive); in assay [2] (setting [8]), 89.8%; in assay [2] (setting [9]) it was 85.2%. Also, the GFP response, % of DMSO in assay [4] was 107% (inactive); in assay [5] it was 106% (inactive); in assay [5] (setting [6]), 114%; in assay [5] (setting [7]), 89.3%.
Regarding `CC(=O)Oc1oc(-c2ccccc2)nc1C=Nc1ccccc1`, the GFP response vs DMSO is 102% (inactive) in assay [1], 101% in assay [1] (setting [6]), 98.6% in assay [1] (setting [7]) and 97.2% (inactive) in assay [3]. Also, the figures for the GFP response relative to DMSO in assay [2], in assay [2] (setting [8]) and in assay [2] (setting [9]) were 126% (inactive), 119% and 130%, respectively. Moreover, the GFP response, % of DMSO in assay [4] is 95.2% (inactive); in assay [5], 90.3% (inactive); in assay [5] (setting [6]), 92.3%; in assay [5] (setting [7]), 89.3%.

Source of the values: PubChem BioAssay.
